In PMC5563258 (Journal of medicinal chemistry, 2017):

Tests used:
D3R [1] = molecular target: T1, D3R (Homo sapiens, UniProt P35462); conditions: BRET assay; cited from earlier work
D3R [2] = molecular target: T1, D3R; assay: β-arrestin recruitment assay; format: cell-based; conditions: Figure 2
Summary of the method: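 HEK293T cells were transiently transfected (polyethylenimine) with D3R–Rluc8 (C-terminal), mVenus–β-arrestin 2 (N-terminal) and GRK2, and assayed ~48 h later. Cells in PBS + 5 mM glucose got coelenterazine H (5 µM) for 8 min, then test compound (final 10 pM–100 µM). BRET1 (510–540/485 nm) was read at 30 min, normalized to vehicle (0%) and dopamine (100%), and fitted sigmoidally.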

D3R [3] = molecular target: T1, D3R; assay: Go BRET activation assay; format: cell-based; conditions: for Functional efficacy class: Go BRET activation assay, Figure 1
[4] = dogs; cited from earlier work

T1 sequence (P35462 whole entry): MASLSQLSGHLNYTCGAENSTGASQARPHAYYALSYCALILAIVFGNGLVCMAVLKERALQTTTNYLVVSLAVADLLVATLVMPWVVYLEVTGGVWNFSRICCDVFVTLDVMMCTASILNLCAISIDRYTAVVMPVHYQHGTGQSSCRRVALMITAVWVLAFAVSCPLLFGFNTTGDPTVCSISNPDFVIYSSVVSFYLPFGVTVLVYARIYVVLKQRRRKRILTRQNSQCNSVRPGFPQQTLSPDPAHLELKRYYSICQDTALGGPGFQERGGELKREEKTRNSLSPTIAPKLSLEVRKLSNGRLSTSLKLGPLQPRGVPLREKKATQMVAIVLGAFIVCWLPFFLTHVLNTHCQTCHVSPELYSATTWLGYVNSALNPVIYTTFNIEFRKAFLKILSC

Q: Which “Emax (% of dopamine efficacy)” value (D3R [1]) does the source give for `Clc1cccc(N2CCNCC2)c1Cl` [2,3-diCl-phenylpiperazine, 1-(2,3-dichlorophenyl)piperazine] here?
A: 57.3%

Q: Which Functional efficacy class (D3R [2]) does the source give for `O=C(NCC[C@@H](O)CN1CCN(c2cccc(Cl)c2Cl)CC1)c1cnc2ccccc2c1` [(R)-4, (R)-N-(4-(4-(2,3-Dichlorophenyl)piperazin-1-yl)-3-hydroxybutyl)quinoline-3-carboxamide] here?
A: antagonists

Q: Which Functional efficacy class (D3R [2]) does the source give for `O=C(NCC[C@@H](O)CN1CCN(c2cccc(Cl)c2Cl)CC1)c1cc2ccccc2[nH]1` [(R)-9] here?
A: antagonists

Q: Which Functional efficacy class (D3R [2]) does the source give for `O=C(NCC[C@H](O)CN1CCN(c2cccc(Cl)c2Cl)CC1)c1cnc2ccccc2c1` [(S)-4, (S)-N-(4-(4-(2,3-Dichlorophenyl)piperazin-1-yl)-3-hydroxybutyl)quinoline-3-carboxamide] here?
A: partial agonists

Q: What about the Functional efficacy class (D3R [3]) of the same compound?
A: partial agonists

Q: Which Functional efficacy class (D3R [2]) does the source give for `CC[C@H](O)CN1CCN(c2cccc(Cl)c2Cl)CC1` [(S)-6, (S)-1-(4-(2,3-Dichlorophenyl)piperazin-1-yl)butan-2-ol] here?
A: partial agonists

Q: What about the Functional efficacy class (D3R [3]) of the same compound?
A: partial agonists

Q: What does the source list for `O=C(NCC[C@H](O)CN1CCN(c2cccc(Cl)c2Cl)CC1)c1cc2ccccc2[nH]1` [(S)-9]?
A: Functional efficacy class (D3R [2]): partial agonists; Functional efficacy class (D3R [3]): partial agonists

Q: Which Emax (D3R [3]; HEK-293T, read-out: Emax (% of dopamine efficacy)) does the source give for `O=C(NCCCCN1CCN(c2cccc(Cl)c2Cl)CC1)c1cc2ccccc2[nH]1` [Compound 10] here?
A: 16%

Q: For `Cc1ncoc1-c1nnc(SCCCN2CC3CC3(c3ccc(C(F)(F)F)cc3F)C2)n1C` (centres unmarked) [GSK598,809, 1-(2-fluoro-4-trifluoromethyl-phenyl)-3-{3-[4-methyl-5-(4-methyl-oxazol-5-yl)-4H-[1,2,4]triazol-3-ylsulfanyl]-propyl}-3-aza-bicyclo[3.1.0]hexane], which “Effect on cocaine-mediated increases in blood pressure and heart rate” value [4] is on record?
A: potentiate cocaine-mediated increases in blood pressure and heart rate
